The species entered for data set [1] is Mus musculus. In words: Binding affinity to mouse PTEN mRNA assessed as melting temperature. In a few lines: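 Tm of ASO–RNA duplex, i.e. melting temperature of the ASO hybridised to its complementary RNA.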
Data set [2] has as its system Mus musculus. Kind of data set: Reduction of PTEN mRNA level in ip dosed BALB/c mouse liver after 72 hrs. It counts as functional.
Data set [3] has as its system bEND. In words: Reduction in mouse PTEN mRNA level expressed in mouse bEND cells. It counts as functional, cell-based. In a few lines: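 bEND mouse brain endothelial cells transfected with ASO using lipofectin; PTEN mRNA reduction measured over a dose range; IC50 taken from dose-response curves.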
Data set [4] relates to Mus musculus. Kind of data set: Hepatotoxicity in BALB/c mouse assessed as increase in liver ALT level at 60 mg/kg, ip after 72 hrs. It counts as toxicity, organism-based. The arrangement: dose 60 mg/kg, route intraperitoneal. The settings on record: in vivo.
Data set [5] concerns Mus musculus. In words: Reduction of PTEN mRNA level in BALB/c mouse liver at 37 mg/kg, ip after 72 hrs. It counts as functional, organism-based. On the set-up: dose 37 mg/kg.
Data set [6] relates to Mus musculus. In words: Reduction of PTEN mRNA level in BALB/c mouse liver at 60 mg/kg, ip after 72 hrs. It counts as functional, organism-based. On the set-up: dose 60 mg/kg.

The source made the active and inactive calls. The calls are words filed in the database; no cut-off is given here.

As usually defined, the ED50 is the dose that gives a 50% effect, or the effect in half of the subjects. By IC50 is commonly meant the midpoint of a concentration-inhibition curve. `COC[C@@H]1O[C@H]2[C@H](n3cc(C)c(N)nc3=O)O[C@]1(COP(O)(=S)O[C@H]1[C@H]3O[C@@H](COC)[C@]1(COP(O)(=S)O[C@H]1C[C@H](n4cc(C)c(=O)[nH]c4=O)O[C@@H]1COP(O)(=S)O[C@H]1[C@@H](O)[C@H](n4cnc5c4N=CNC5N)O[C@@H]1COP(O)(=S)O[C@H]1[C@@H](O)[C@H](n4cnc5c(=O)[nH]c(N)nc54)O[C@@H]1COP(O)(=S)O[C@H]1[C@@H](O)[C@H](n4ccc(N)nc4=O)O[C@@H]1COP(O)(=S)O[C@H]1[C@@H](O)[C@H](n4cnc5c(N)ncnc54)O[C@@H]1COP(O)(=S)O[C@H]1[C@@H](O)[C@H](n4ccc(N)nc4=O)O[C@@H]1COP(O)(=S)O[C@H]1[C@@H](O)[C@H](n4cc(C)c(=O)[nH]c4=O)O[C@@H]1COP(O)(=S)O[C@H]1[C@@H](O)[C@H](n4cnc5c(=O)[nH]c(N)nc54)O[C@@H]1COP(O)(=S)O[C@H]1[C@@H](O)[C@H](n4cnc5c(=O)[nH]c(N)nc54)O[C@@H]1COP(O)(=S)O[C@H]1[C@@H](O)[C@H](n4ccc(N)nc4=O)O[C@@H]1COP(O)(=S)O[C@H]1[C@H]4O[C@@H](COC)[C@]1(COP(O)(=S)O[C@H]1[C@H]5O[C@@H](COC)[C@]1(CO)O[C@H]5n1ccc(=O)[nH]c1=O)O[C@H]4n1cc(C)c(N)nc1=O)O[C@H]3n1ccc(=O)[nH]c1=O)[C@H]2O` (stereo partly drawn): the Tm in data set [1] turned out to be 57.6 °C. Moreover, the ED50 in data set [2] is 25 mg/kg. Also, half-maximal inhibition in data set [3] (IC50) required 5 nM.
As for `Cc1cn([C@@H]2O[C@@]3(COP(O)(=S)O[C@H]4[C@H]5OC[C@]4(COP(O)(=S)O[C@@H]4[C@H](O)[C@@H](COP(O)(=S)O[C@H]6[C@@H](O)[C@H](n7cnc8c(=O)[nH]c(N)nc87)O[C@@H]6COP(O)(=S)O[C@H]6[C@@H](O)[C@H](n7ccc(N)nc7=O)O[C@@H]6COP(O)(=S)O[C@H]6[C@@H](O)[C@H](n7ccc(N)nc7=O)O[C@@H]6COP(O)(=S)O[C@H]6C[C@H](n7cc(C)c(=O)[nH]c7=O)O[C@@H]6COP(O)(=S)O[C@H]6[C@@H](O)[C@H](n7ccc(N)nc7=O)O[C@@H]6COP(O)(=S)O[C@H]6C[C@H](n7cc(C)c(=O)[nH]c7=O)O[C@@H]6COP(O)(=S)O[C@H]6[C@@H](O)[C@H](n7cnc8c(=O)[nH]c(N)nc87)O[C@@H]6COP(O)(=S)O[C@H]6[C@@H](O)[C@H](n7cnc8c(=O)[nH]c(N)nc87)O[C@@H]6COP(O)(=S)O[C@H]6[C@@H](O)[C@H](n7cnc8c(N)ncnc87)O[C@@H]6COP(O)(=S)O[C@H]6[C@H]7OC[C@]6(COP(O)(=S)O[C@H]6[C@H]8OC[C@]6(COP(O)(=S)O[C@H]6[C@H]9OC[C@]6(CO)O[C@H]9n6cc(C)c(=O)[nH]c6=O)O[C@H]8n6cc(C)c(=O)[nH]c6=O)O[C@H]7n6cc(C)c(=O)[nH]c6=O)O[C@H]4n4cnc6c(N)ncnc64)O[C@H]5n4cc(C)c(=O)[nH]c4=O)CO[C@@H]2[C@@H]3OP(O)(=S)OC[C@@]23CO[C@@H]([C@H](n4cnc5c(=O)[nH]c(N)nc54)O2)[C@@H]3O)c(=O)nc1N` (stereo partly drawn), the Activity entry in data set [4] is listed as “Non-toxic”. The outcome in data set [5] and in data set [6] was Active.
Regarding `Cc1cn([C@@H]2O[C@@]3(COP(O)(=S)O[C@H]4[C@H]5OC[C@]4(CO)O[C@H]5n4cc(C)c(N)nc4=O)CO[C@@H]2[C@@H]3OP(O)(=S)OC[C@H]2O[C@@H](n3cnc4c(N)ncnc43)[C@H](O)[C@@H]2OP(O)(=S)OC[C@H]2O[C@@H](n3cnc4c(=O)[nH]c(N)nc43)[C@H](O)[C@@H]2OP(O)(=S)OC[C@H]2O[C@@H](n3cnc4c(=O)[nH]c(N)nc43)[C@H](O)[C@@H]2OP(O)(=S)OC[C@H]2O[C@@H](n3cc(C)c(=O)[nH]c3=O)C[C@@H]2OP(O)(=S)OC[C@H]2O[C@@H](n3ccc(N)nc3=O)[C@H](O)[C@@H]2OP(O)(=S)OC[C@H]2O[C@@H](n3ccc(N)nc3=O)[C@H](O)[C@@H]2OP(O)(=S)OC[C@H]2O[C@@H](n3ccc(N)nc3=O)[C@H](O)[C@@H]2OP(O)(=S)OC[C@H]2O[C@@H](n3cnc4c(=O)[nH]c(N)nc43)[C@H](O)[C@@H]2OP(O)(=S)OC[C@H]2O[C@@H](n3cnc4c(=O)[nH]c(N)nc43)[C@H](O)[C@@H]2OP(O)(=S)OC[C@H]2O[C@@H](n3cc(C)c(=O)[nH]c3=O)C[C@@H]2OP(O)(=S)OC[C@@]23CO[C@@H]([C@H](n4cc(C)c(=O)[nH]c4=O)O2)[C@@H]3OP(O)(=S)OC[C@@]23CO[C@@H]([C@H](n4ccc(N)nc4=O)O2)[C@@H]3O)c(=O)nc1N` (stereo partly drawn), in data set [4], the Activity result is on record as “Non-toxic”. Also, the outcome in data set [5] and in data set [6] was Active.
Consider `Cc1cn([C@@H]2O[C@@]3(COP(O)(=S)O[C@H]4[C@H]5OC[C@]4(COP(O)(=S)O[C@@H]4[C@H](O)[C@@H](COP(O)(=S)O[C@H]6[C@@H](O)[C@H](n7cnc8c(=O)[nH]c(N)nc87)O[C@@H]6COP(O)(=S)O[C@H]6[C@@H](O)[C@H](n7ccc(N)nc7=O)O[C@@H]6COP(O)(=S)O[C@H]6[C@@H](O)[C@H](n7ccc(N)nc7=O)O[C@@H]6COP(O)(=S)O[C@H]6C[C@H](n7cc(C)c(=O)[nH]c7=O)O[C@@H]6COP(O)(=S)O[C@H]6[C@@H](O)[C@H](n7ccc(N)nc7=O)O[C@@H]6COP(O)(=S)O[C@H]6C[C@H](n7cc(C)c(=O)[nH]c7=O)O[C@@H]6COP(O)(=S)O[C@H]6[C@@H](O)[C@H](n7cnc8c(=O)[nH]c(N)nc87)O[C@@H]6COP(O)(=S)O[C@H]6[C@@H](O)[C@H](n7cnc8c(=O)[nH]c(N)nc87)O[C@@H]6COP(O)(=S)O[C@H]6[C@@H](O)[C@H](n7cnc8c(N)ncnc87)O[C@@H]6COP(O)(=S)O[C@H]6[C@H]7OC[C@]6(COP(O)(=S)O[C@H]6[C@H]8OC[C@]6(COP(O)(=S)O[C@H]6[C@H]9OC[C@]6(CO)O[C@H]9n6cc(C)c(=O)[nH]c6=O)O[C@H]8n6cc(C)c(=O)[nH]c6=O)O[C@H]7n6cc(C)c(=O)[nH]c6=O)O[C@H]4n4cnc6c(N)ncnc64)O[C@H]5n4cc(C)c(=O)[nH]c4=O)CO[C@@H]2[C@@H]3O)c(=O)nc1N` (stereo partly drawn), for which the Activity entry in data set [4] is reported as “Non-toxic”. Also, the result in data set [5] and in data set [6] was Active.
In the case of `Cc1cn([C@@H]2O[C@@]3(COP(O)(=S)O[C@H]4[C@H]5OC[C@]4(COP(O)(=S)O[C@@H]4[C@H](O)[C@@H](COP(O)(=S)O[C@H]6[C@@H](O)[C@H](n7cnc8c(=O)[nH]c(N)nc87)O[C@@H]6COP(O)(=S)O[C@H]6[C@@H](O)[C@H](n7ccc(N)nc7=O)O[C@@H]6COP(O)(=S)O[C@H]6[C@@H](O)[C@H](n7ccc(N)nc7=O)O[C@@H]6COP(O)(=S)O[C@H]6C[C@H](n7cc(C)c(=O)[nH]c7=O)O[C@@H]6COP(O)(=S)O[C@H]6[C@@H](O)[C@H](n7ccc(N)nc7=O)O[C@@H]6COP(O)(=S)O[C@H]6C[C@H](n7cc(C)c(=O)[nH]c7=O)O[C@@H]6COP(O)(=S)O[C@H]6[C@@H](O)[C@H](n7cnc8c(=O)[nH]c(N)nc87)O[C@@H]6COP(O)(=S)O[C@H]6[C@@H](O)[C@H](n7cnc8c(=O)[nH]c(N)nc87)O[C@@H]6COP(O)(=S)O[C@H]6[C@@H](O)[C@H](n7cnc8c(N)ncnc87)O[C@@H]6COP(O)(=S)O[C@H]6[C@H]7OC[C@]6(COP(O)(=S)O[C@H]6[C@H]8OC[C@]6(CO)O[C@H]8n6cc(C)c(=O)[nH]c6=O)O[C@H]7n6cc(C)c(=O)[nH]c6=O)O[C@H]4n4cnc6c(N)ncnc64)O[C@H]5n4cc(C)c(=O)[nH]c4=O)CO[C@@H]2[C@@H]3O)c(=O)nc1N` (stereo partly drawn), the Activity entry in data set [4] is on record as “Non-toxic”. In addition, the outcome in data set [5] and in data set [6] was Active.
Take `COCCO[C@@H]1[C@H](O)[C@@H](COP(O)(=S)O[C@H]2[C@@H](OCCOC)[C@H](n3cc(C)c(N)nc3=O)O[C@@H]2COP(O)(=S)O[C@H]2[C@@H](OCCOC)[C@H](n3cc(C)c(=O)[nH]c3=O)O[C@@H]2COP(O)(=S)O[C@H]2[C@@H](OCCOC)[C@H](n3cc(C)c(=O)[nH]c3=O)O[C@@H]2COP(O)(=S)O[C@H]2[C@@H](OCCOC)[C@H](n3cc(C)c(N)nc3=O)O[C@@H]2COP(O)(=S)O[C@H]2[C@@H](O)[C@H](n3cc(C)c(N)nc3=O)O[C@@H]2COP(O)(=S)O[C@H]2[C@@H](O)[C@H](n3cc(C)c(N)nc3=O)O[C@@H]2COP(O)(=S)O[C@H]2C[C@H](n3cc(C)c(=O)[nH]c3=O)O[C@@H]2COP(O)(=S)O[C@H]2[C@@H](O)[C@H](n3cnc4c(=O)[nH]c(N)nc43)O[C@@H]2COP(O)(=S)O[C@H]2[C@@H](O)[C@H](n3cnc4c(N)ncnc43)O[C@@H]2COP(O)(=S)O[C@@H]2[C@H](O)[C@@H](COP(O)(=S)O[C@H]3[C@@H](O)[C@H](n4cnc5c(=O)[nH]c(N)nc54)O[C@@H]3COP(O)(=S)O[C@H]3[C@@H](O)[C@H](n4cnc5c(=O)[nH]c(N)nc54)O[C@@H]3COP(O)(=S)O[C@H]3C[C@H](n4cc(C)c(=O)[nH]c4=O)O[C@@H]3COP(O)(=S)O[C@H]3C[C@H](n4cc(C)c(=O)[nH]c4=O)O[C@@H]3COP(O)(=S)O[C@H]3[C@@H](OCCOC)[C@H](n4cc(C)c(=O)[nH]c4=O)O[C@@H]3COP(O)(=S)O[C@H]3[C@@H](OCCOC)[C@H](n4cc(C)c(N)nc4=O)O[C@@H]3COP(O)(=S)O[C@H]3[C@@H](OCCOC)[C@H](n4ccc(N)nc4=O)O[C@@H]3COP(O)(=S)O[C@H]3[C@@H](OCCOC)[C@H](n4cc(C)c(N)nc4=O)O[C@@H]3COP(O)(=S)O[C@H]3[C@@H](OCCOC)[C@H](n4cc(C)c(N)nc4=O)O[C@@H]3CO)O[C@H]2n2cnc3c(N)ncnc32)O[C@H]1n1cc(C)c(N)nc1=O` (stereo partly drawn): the Activity entry in data set [4] is on record as “Non-toxic”. The result in data set [5] and in data set [6] was Active.

The record behind these values is ChEMBL document CHEMBL1140861, “Short antisense oligonucleotides with novel 2'-4' conformationaly restricted nucleoside analogues show improved potency without increased toxicity in animals” (J Med Chem, 2009).
